From ChEMBL document CHEMBL1811814, “Synthesis and evaluation of indole, pyrazole, chromone and pyrimidine based conjugates for tumor growth inhibitory activities--development of highly efficacious cytotoxic agents” (Eur J Med Chem, 2010)

Columns and labels:
Assay type in all cases: functional
Set-up in all cases: scale not given: the % may be the effect or the level left
CCRF-CEM = assay: Growth inhibition of human CCRF-CEM cells assessed tumor cell growth at 10^-5 M
How it was run: (§1)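 NCI 60-human-tumor-cell-line panel screen. Each compound was tested at a single concentration of 10^-5 M, and percent growth of tumor cells was recorded for each cell line. Growth inhibition was expressed from these percent-growth values.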

HL-60(TB) = assay: Growth inhibition of human HL-60(TB) cells assessed tumor cell growth at 10^-5 M
How it was run: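 HL-60(TB), part of the 60-line panel, tested at a single concentration of 10^-5 M. The read-out is percent tumor cell growth relative to untreated growth.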

K562 = assay: Growth inhibition of human K562 cells assessed tumor cell growth at 10^-5 M; how it was run: as §1
MOLT-4 = assay: Growth inhibition of human MOLT4 cells assessed tumor cell growth at 10^-5 M; how it was run: as §1
[1] = Growth inhibition of human […] cells assessed tumor cell growth at 10^-5 M; how it was run: as §1
SR = assay: Growth inhibition of human SR cells assessed tumor cell growth at 10^-5 M
How it was run: (§2)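 Single-dose screen at 10^-5 M across the 60 human tumor cell line panel, run to NCI standards. The value is the percent growth of each cell line in the presence of compound. Compounds active at this dose moved on to five-concentration testing (10^-4 to 10^-8 M).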

A549 = assay: Growth inhibition of human A549 cells assessed tumor cell growth at 10^-5 M; how it was run: as §1
EKVX = assay: Growth inhibition of human EKVX cells assessed tumor cell growth at 10^-5 M; how it was run: as §1
HOP-62 = assay: Growth inhibition of human HOP62 cells assessed tumor cell growth at 10^-5 M; how it was run: as §1
HOP-92 = assay: Growth inhibition of human HOP92 cells assessed tumor cell growth at 10^-5 M; how it was run: as §1
NCI-H226 = assay: Growth inhibition of human NCI-H226 cells assessed tumor cell growth at 10^-5 M; how it was run: as §1
NCI-H23 = assay: Growth inhibition of human NCI-H23 cells assessed tumor cell growth at 10^-5 M; how it was run: as §1
NCI-H322M = assay: Growth inhibition of human NCI-H322M cells assessed tumor cell growth at 10^-5 M; how it was run: as §1
NCI-H460 = assay: Growth inhibition of human NCI-H460 cells assessed tumor cell growth at 10^-5 M; how it was run: as §1
NCI-H522 = assay: Growth inhibition of human NCI-H522 cells assessed tumor cell growth at 10^-5 M; how it was run: as §1
COLO 205 = assay: Growth inhibition of human COLO205 cells assessed tumor cell growth at 10^-5 M; how it was run: as §1
HCC 2998 = assay: Growth inhibition of human HCC2998 cells assessed tumor cell growth at 10^-5 M; how it was run: as §1
HCT-116 = assay: Growth inhibition of human HCT116 cells assessed tumor cell growth at 10^-5 M; how it was run: as §1
HCT-15 = assay: Growth inhibition of human HCT15 cells assessed tumor cell growth at 10^-5 M; how it was run: as §1
HT-29 = assay: Growth inhibition of human HT-29 cells assessed tumor cell growth at 10^-5 M; how it was run: as §1
KM12 = assay: Growth inhibition of human KM12 cells assessed tumor cell growth at 10^-5 M; how it was run: as §1
SW-620 = assay: Growth inhibition of human SW620 cells assessed tumor cell growth at 10^-5 M; how it was run: as §2
SF-268 = assay: Growth inhibition of human SF268 cells assessed tumor cell growth at 10^-5 M; how it was run: as §1
SF-295 = assay: Growth inhibition of human SF295 cells assessed tumor cell growth at 10^-5 M; how it was run: as §1
SF-539 = assay: Growth inhibition of human SF539 cells assessed tumor cell growth at 10^-5 M; how it was run: as §1
SNB-19 = assay: Growth inhibition of human SNB19 cells assessed tumor cell growth at 10^-5 M; how it was run: as §2
SNB-75 = assay: Growth inhibition of human SNB75 cells assessed tumor cell growth at 10^-5 M; how it was run: as §2
U-251 = assay: Growth inhibition of human U251 cells assessed tumor cell growth at 10^-5 M; how it was run: as §2
LOX IMVI = assay: Growth inhibition of human LOXIMVI cells assessed tumor cell growth at 10^-5 M; how it was run: as §1
Malme-3M = assay: Growth inhibition of human MALME-3M cells assessed tumor cell growth at 10^-5 M; how it was run: as §1
M14 = assay: Growth inhibition of human M14 cells assessed tumor cell growth at 10^-5 M; how it was run: as §1
MDA-MB-435 = assay: Growth inhibition of human MDA-MB-435 cells assessed tumor cell growth at 10^-5 M; how it was run: as §1
SK-MEL-2 = assay: Growth inhibition of human SK-MEL-2 cells assessed tumor cell growth at 10^-5 M; how it was run: as §1
SK-MEL-28 = assay: Growth inhibition of human SK-MEL-28 cells assessed tumor cell growth at 10^-5 M; how it was run: as §1
SK-MEL-5 = assay: Growth inhibition of human SK-MEL-5 cells assessed tumor cell growth at 10^-5 M; how it was run: as §1
UACC-257 = assay: Growth inhibition of human UACC257 cells assessed tumor cell growth at 10^-5 M; how it was run: as §2
UACC-62 = assay: Growth inhibition of human UACC62 cells assessed tumor cell growth at 10^-5 M; how it was run: as §2
IGROV-1 = assay: Growth inhibition of human IGROV1 cells assessed tumor cell growth at 10^-5 M; how it was run: as §1
OVCAR-3 = assay: Growth inhibition of human OVCAR3 cells assessed tumor cell growth at 10^-5 M; how it was run: as §1
OVCAR-4 = assay: Growth inhibition of human OVCAR4 cells assessed tumor cell growth at 10^-5 M; how it was run: as §1
OVCAR-5 = assay: Growth inhibition of human OVCAR5 cells assessed tumor cell growth at 10^-5 M; how it was run: as §1
OVCAR-8 = assay: Growth inhibition of human OVCAR8 cells assessed tumor cell growth at 10^-5 M; how it was run: as §1
NCI/ADR-RES = assay: Growth inhibition of human NCI/ADR-RES cells assessed tumor cell growth at 10^-5 M; how it was run: as §1
SK-OV-3 = assay: Growth inhibition of human SKOV3 cells assessed tumor cell growth at 10^-5 M; how it was run: as §1
786-0 = assay: Growth inhibition of human 786-0 cells assessed tumor cell growth at 10^-5 M; how it was run: as §1
A498 = assay: Growth inhibition of human A498 cells assessed tumor cell growth at 10^-5 M; how it was run: as §1
ACHN = assay: Growth inhibition of human ACHN cells assessed tumor cell growth at 10^-5 M; how it was run: as §1
CAKI-1 = assay: Growth inhibition of human Caki1 cells assessed tumor cell growth at 10^-5 M; how it was run: as §1
RXF 393 = assay: Growth inhibition of human RXF393 cells assessed tumor cell growth at 10^-5 M; how it was run: as §1
SN12C = assay: Growth inhibition of human SN12C cells assessed tumor cell growth at 10^-5 M; how it was run: as §1
TK-10 = assay: Growth inhibition of human TK10 cells assessed tumor cell growth at 10^-5 M; how it was run: as §2
UO-31 = assay: Growth inhibition of human UO31 cells assessed tumor cell growth at 10^-5 M; how it was run: as §2
PC-3 = assay: Growth inhibition of human PC3 cells assessed tumor cell growth at 10^-5 M; how it was run: as §1
DU-145 = assay: Growth inhibition of human DU145 cells assessed tumor cell growth at 10^-5 M; how it was run: as §1
MCF7 = assay: Growth inhibition of human MCF7 cells assessed tumor cell growth at 10^-5 M; how it was run: as §1
MDA-MB-231 = assay: Growth inhibition of human MDA-MB-231 cells assessed tumor cell growth at 10^-5 M; how it was run: as §1
[2] = Growth inhibition of human Hs 578T cells assessed tumor cell growth at 10^-5 M; how it was run: as §1
BT-549 = assay: Growth inhibition of human BT549 cells assessed tumor cell growth at 10^-5 M; how it was run: as §1
T47D = assay: Growth inhibition of human T47D cells assessed tumor cell growth at 10^-5 M; how it was run: as §2
MDA-MB-468 = assay: Growth inhibition of human MDA-MB-468 cells assessed tumor cell growth at 10^-5 M; how it was run: as §1

SMILES: CC1=NN(c2cccc(Cl)c2)C(=O)/C1=C\c1cn(Cc2ccccc2)c2ccccc12
- Activity (CCRF-CEM): 109.04%
- Activity (HL-60(TB)): 99.67%
- Activity (K562): 93.59%
- Activity (MOLT-4): 89.6%
- Activity [1]: 88.18%
- Activity (SR): 86.52%
- Activity (A549): 90.89%
- Activity (EKVX): 82.36%
- Activity (HOP-62): 81.96%
- Activity (HOP-92): 94.45%
- Activity (NCI-H226): 16.9%
- Activity (NCI-H23): 88.9%
- Activity (NCI-H322M): 105.8%
- Activity (NCI-H460): 55.83%
- Activity (NCI-H522): 86.7%
- Activity (COLO 205): 96.36%
- Activity (HCC 2998): 109.37%
- Activity (HCT-116): 81.87%
- Activity (HCT-15): 97.68%
- Activity (HT-29): 93.03%
- Activity (KM12): 93.39%
- Activity (SW-620): 93.2%
- Activity (SF-268): 95.57%
- Activity (SF-295): 74.11%
- Activity (SF-539): 96.45%
- Activity (SNB-19): 93.46%
- Activity (SNB-75): 80.99%
- Activity (U-251): 89.34%
- Activity (LOX IMVI): 87%
- Activity (Malme-3M): 92.02%
- Activity (M14): 93.78%
- Activity (MDA-MB-435): 106.21%
- Activity (SK-MEL-2): 90.21%
- Activity (SK-MEL-28): 98.38%
- Activity (SK-MEL-5): 90.4%
- Activity (UACC-257): 93.1%
- Activity (UACC-62): 78.13%
- Activity (IGROV-1): 85.79%
- Activity (OVCAR-3): 95.7%
- Activity (OVCAR-4): 88.56%
- Activity (OVCAR-5): 43.95%
- Activity (OVCAR-8): 97.42%
- Activity (NCI/ADR-RES): 100.71%
- Activity (SK-OV-3): 71.03%
- Activity (786-0): 100.84%
- Activity (A498): 89.58%
- Activity (ACHN): 84.07%
- Activity (CAKI-1): 89.4%
- Activity (RXF 393): 92.68%
- Activity (SN12C): 101.76%
- Activity (TK-10): 154.6%
- Activity (UO-31): 71.93%
- Activity (PC-3): 84.66%
- Activity (DU-145): 103.96%
- Activity (MCF7): 72.9%
- Activity (MDA-MB-231): 89.94%
- Activity [2]: 90.49%
- Activity (BT-549): 107.13%
- Activity (T47D): 67.17%
- Activity (MDA-MB-468): 76.71%
